Converted amounts (≈) assume the structure as drawn. A value given as a limit tells only on which side of the number the result lay.

The subject of test [1] is HUVEC. The test can be described thus: Growth inhibitory activity against human umbilical vein endothelial cells (HUVEC) proliferation using MTT colorimetric method. The class given is functional, cell-based. In a few lines: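 HUVEC seeded at 10,000 cells/well in growth-factor-containing EGM-2 and left 4 h to adhere. Compounds diluted in medium were added, followed by 72 h incubation at 37 in humidified 5% CO2. Viability was read by MTT colorimetric assay. IC50 came from nonlinear regression.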

The test system of test [2] is HUVEC. The test can be described thus: Percentage inhibition against growth factor induced tube formation by human umbilical vein endothelial cells (HUVEC) at 10 ug/mL concentration. Format: functional. In a few lines:
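HUVEC plated at 5000 cells/well on solidified Matrigel and incubated 16 h at 37 in humidified 5% CO2, with compound at 10 μg/mL, in triplicate. Cells were then stained with toluidine blue in 4% paraformaldehyde and photographed. A blinded observer counted tube branches per well. Inhibition was expressed relative to untreated control.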

Take `CC1(C)CCC[C@]2(C)[C@H]3CC(=O)O[C@]3(C)CC[C@@H]12`: the IC50 with HUVEC [1] was more than 50 µg/mL.
In the case of `C=C1[C@H](O[Si](C)(C)C(C)(C)C)C[C@H]2C(C)(C)CCC[C@]2(C)[C@H]1/C=C/c1ccoc1`, in the test on HUVEC [1], the IC50 was more than 50 µg/mL. In the test on HUVEC [2], this compound had an inhibition at 10 µg/mL of 5%.
`C=C1[C@@H](O[Si](C)(C)C(C)(C)C)C[C@H]2C(C)(C)CCC[C@]2(C)[C@H]1C[C@@H](O)c1ccoc1`: the IC50 in the test with HUVEC [1] came out at 3.76 µg/mL (≈ 8.69 µM). The compound also gave an inhibition at 10 µg/mL with HUVEC [2] of 10%.
In the test on HUVEC [1], `C=C1[C@@H](O)C[C@H]2C(C)(C)CCC[C@]2(C)[C@H]1C[C@@H](O)c1ccoc1` yielded an IC50 of 15 µg/mL (≈ 47.2 µM). This compound gave an inhibition at 10 µg/mL in the test on HUVEC [2] of 0%.
For `C=C1[C@@H](O)C[C@H]2C(C)(C)CCC[C@]2(C)[C@H]1C[C@H](O)c1ccoc1`, in that order: 29.7 µg/mL (≈ 93.2 µM) and 10%.
`C=C1[C@@H](O[Si](C)(C)C(C)(C)C)C[C@H]2C(C)(C)CCC[C@]2(C)[C@H]1/C=C/c1ccoc1`: the IC50 in the test on HUVEC [1] is more than 50 µg/mL. Further, in the test on HUVEC [2], at 10 µg/mL the inhibition was 22%.
Consider `C=C1[C@@H](O[Si](C)(C)C(C)(C)C)C[C@H]2C(C)(C)CCC[C@]2(C)[C@H]1C[C@H](O)c1ccoc1`, for which the midpoint of inhibition in the test with HUVEC [1], the IC50, lay at 7.71 µg/mL (≈ 17.8 µM). In addition, in the test on HUVEC [2], at 10 µg/mL the inhibition was 20%.
In the test on HUVEC [1], `C=C1[C@H](O)C[C@H]2C(C)(C)CCC[C@]2(C)[C@H]1/C=C/c1ccoc1` returned an IC50 of 3.12 µg/mL (≈ 10.4 µM). This compound yielded an inhibition at 10 µg/mL with HUVEC [2] of 90%.
For `C=C1[C@@H](O)C[C@H]2C(C)(C)CCC[C@]2(C)[C@H]1/C=C/c1ccoc1` [CORONARIN A], in that order: 4.22 µg/mL (≈ 14 µM) and 55%.
For the compound `C=C[C@](C)(O)CC[C@@H]1[C@@]2(C)CCCC(C)(C)[C@@H]2CC[C@@]1(C)O` [SCLAREOL], the IC50 in the test on HUVEC [1] was more than 50 µg/mL.

Source of the values: ChEMBL document CHEMBL1145734, “A study on the synthesis of antiangiogenic (+)-coronarin A and congeners from (+)-sclareolide” (Bioorg Med Chem Lett, 2003).
